Bioassay records: PubChem, several laboratories
STAT1 blocker: inhibitors of IFN-gamma induced STAT1 signaling. AID 920. inhibition, % at 5.5 µM. 0.35% of 200,000 active. NIH 3T3 STAT1-luciferase reporter, luminescence;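 active = inhibition above a set limit, the mean inhibition across all tested compounds plus 3 SD, cut at about 34% in these data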;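 note: 0% = IFN-gamma with DMSO and 100% = IFN-gamma with 300 µM nifuroxazide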
STAT3 blocker: inhibitors of IL-6 induced STAT3 signaling; U3A cells, IL-6 STAT3-luciferase reporter, luminescence; host cell line lacks STAT1; inhibition, % at 5.5 µM; 0.89% of 190,000 active;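 active = inhibition above the mean inhibition across all screened compounds plus 3 SD, cut at about 44% in these data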;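 note: 0% = DMSO only wells and 100% = 100 µM nifuroxazide control wells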
STAT1 act: STAT1 signaling activation; 2.6% of 200,000 active; NIH 3T3 STAT1-luciferase reporter, IFN-gamma, luminescence; 100% = IFN-gamma alone, no compound; activation (% of control), % at 5.5 µM; AID 932;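 active = activation above the screen-wide mean activation plus 3 SD, cut at about 130% in these data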;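 note: raw ratio to IFN-gamma control signal so 100% means no change and 0% no light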
Cl transport mod: modulators of human KCC2 chloride dependent transport; B-score of Tl+ flux slope (higher = more flux/activation; lower = inhibition) at 10 µM; KCC2 cells, thallium flux FluoZin-2 fluorescence; 2.2% of 190,000 active;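 active = thallium flux slope and its plate-corrected score both differing from the plate sample mean at a set confidence after two filtering rounds, in either direction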;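 note: slope of fluorescence scaled to starting intensity during 10 to 20 s after thallium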
Target sequence (Q9H2X9 whole entry, looked up): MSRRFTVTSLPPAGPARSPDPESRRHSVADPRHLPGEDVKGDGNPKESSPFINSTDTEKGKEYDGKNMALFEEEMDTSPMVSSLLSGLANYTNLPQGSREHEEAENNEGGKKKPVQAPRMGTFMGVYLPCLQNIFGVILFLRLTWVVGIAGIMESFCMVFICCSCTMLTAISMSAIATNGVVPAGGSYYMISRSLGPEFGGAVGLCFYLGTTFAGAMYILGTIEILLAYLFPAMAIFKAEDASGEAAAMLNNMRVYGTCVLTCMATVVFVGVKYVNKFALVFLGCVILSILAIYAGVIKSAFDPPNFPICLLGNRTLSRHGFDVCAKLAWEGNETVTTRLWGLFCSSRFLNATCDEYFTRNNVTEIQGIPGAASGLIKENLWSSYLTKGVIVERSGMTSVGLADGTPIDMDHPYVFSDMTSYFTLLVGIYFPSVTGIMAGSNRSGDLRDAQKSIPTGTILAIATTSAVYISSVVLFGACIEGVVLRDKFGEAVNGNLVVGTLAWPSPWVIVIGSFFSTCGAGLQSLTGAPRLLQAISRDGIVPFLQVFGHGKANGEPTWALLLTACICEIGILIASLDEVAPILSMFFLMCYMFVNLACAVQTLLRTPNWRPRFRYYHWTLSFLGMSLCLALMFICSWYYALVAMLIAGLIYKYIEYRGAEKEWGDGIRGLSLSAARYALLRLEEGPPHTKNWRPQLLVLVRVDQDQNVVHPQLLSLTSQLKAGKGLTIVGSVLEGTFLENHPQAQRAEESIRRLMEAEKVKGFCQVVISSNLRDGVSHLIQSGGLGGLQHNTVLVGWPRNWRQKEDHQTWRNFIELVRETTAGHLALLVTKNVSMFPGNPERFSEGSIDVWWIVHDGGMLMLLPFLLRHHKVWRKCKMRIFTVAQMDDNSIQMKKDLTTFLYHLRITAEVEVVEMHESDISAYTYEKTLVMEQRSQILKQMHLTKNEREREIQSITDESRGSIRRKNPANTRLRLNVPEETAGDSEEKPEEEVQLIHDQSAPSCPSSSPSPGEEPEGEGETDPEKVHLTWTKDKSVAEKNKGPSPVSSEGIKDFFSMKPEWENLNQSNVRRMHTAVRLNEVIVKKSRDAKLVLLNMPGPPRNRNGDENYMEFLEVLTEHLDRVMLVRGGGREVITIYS
STAT3 activator: activators of IL-6 induced STAT3 signaling; U3A cells, IL-6 STAT3-luciferase reporter, luminescence; 100% = signal with IL-6 EC80 alone; activation (% of control), % at 5.6 µM; 0.91% of 190,000 active; AID 871;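 active = activation above the screen-wide mean of compound activation plus 3 SD, cut at about 130% in these data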;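 note: 0% = background luminescence of wells with medium and substrate only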
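Material: STAT1-lacking human U3A cells, STAT3 luciferase reporter | Benchmarks: IL-6-only wells as 100% reference | Probe or stimulus: IL-6 (33 ng/mL) | Timing: Compound 1 h, then IL-6 6 h at 37 °C | Detection: Luminescence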
HSV augment: increases HSV replication in cells. HSV replication augmentation in cells, fold increase. maximum fold increase. 0.005% of 220,000 active. AID 1956; in the data active = maximum fold increase above about 1.5; inconclusive = no clear call, values can overlap the other calls; tested in PC3 cells
KCC2 secondary: confirmation of human KCC2 transport modulators; shares compounds with Cl transport mod; HEK293-KCC2, thallium flux, FluoZin2 fluorescence; stronger effect = higher value; normalised thallium flux (F/F0 slope) at 10 µM; 15% of 3,700 active; AID 1713;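 active = thallium flux slope above the same plate's solvent-only control mean plus 3 SD; inconclusive = the two replicate wells disagree; inactive = no significant difference from solvent-only control wells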
KCC2 bumet counter: thallium flux persisting under bumetanide in KCC2 cells, counter-screen secondary assay. normalized thallium flux at 10 µM. AID 1714. 49% of 3,700 active. shares compounds with Cl transport mod. HEK293-KCC2 + bumetanide/ouabain, thallium flux FluoZin2; stronger effect = higher value;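 active = thallium entry rate above the same plate's blocked-transporter control wells by more than 3 SD; inconclusive = the two repeat wells disagree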;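 note: raw slope of fluorescence over initial fluorescence between 10 and 20 s after thallium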
KCC2 secondary2: KCC2 (human) modulation, second secondary assay | shares compounds with Cl transport mod | normalized thallium flux at 10 µM | HEK293-KCC2, thallium flux FluoZin2 fluorescence; actives lie on both sides; F/F0 rise rate, 10–20 s post-thallium | 23% of 3,700 active;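 active = thallium flux slope more than 3 SD above or below the plate's solvent-only control mean, mostly below; inconclusive = the two repeat wells disagreed; inactive = no significant shift from solvent-only controls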;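 note: raw slope with 0.1% DMSO as baseline and bumetanide as block control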
HEK293 Tl flux: acts in parental HEK cells, KCC2 counter-screen | HEK293 parental cells, thallium flux FluoZin2, ouabain; baseline-ratio fluorescence slope, 10–20 s after thallium | 46% of 3,700 active | shares compounds with Cl transport mod | thallium flux rate (normalised fluorescence) at 10 µM;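 active = thallium flux rate significantly above the same plate's solvent-only control wells, beyond their mean plus 3 SD; inconclusive = the two replicate wells gave conflicting results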
KCC2 retest ouab: KCC2 (human) modulation, ouabain retest | 48% of 3,700 active | raw Tl+ flux slope (below DMSO = inhibition, above = activation) at 10 µM | shares compounds with Cl transport mod | AID 1717 | HEK293-KCC2, thallium flux FluoZin2 fluorescence; bidirectional: low = inhibitor, high = activator;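 active = thallium flux slope beyond 3 SD from same-plate DMSO control mean in most replicates, usually higher, sometimes lower; inconclusive = repeat tests gave conflicting results; inactive = no significant difference from controls in most replicates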;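 note: slope of initial-normalized fluorescence between seconds 10 and 20 after thallium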
HEK293 Tl flux2: parental HEK flux effect, counter-screen 2; thallium flux slope at 10 µM; HEK293 parental, thallium flux FluoZin-2 fluorescence slope; shares compounds with Cl transport mod; 33% of 3,700 active;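 active = thallium flux slope above the same plate's solvent-control mean plus 3 SD in both duplicate wells; inconclusive = duplicate wells that disagreed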;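 note: run without ouabain in cells lacking the KCC2 cotransporter; slope of fluorescence scaled to its starting value between 10 and 20 s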
* = called active by the depositor; i = inactive; ? = inconclusive; . = not tested or not shown. Shown are actives, neighbours in structure and some others; about 5.5% of the full set was active somewhere.

SMILES	STAT1 blocker	STAT3 blocker	STAT1 act	Cl transport mod	STAT3 activator	HSV augment	KCC2 secondary	KCC2 bumet counter	KCC2 secondary2	HEK293 Tl flux	KCC2 retest ouab	HEK293 Tl flux2
O=C1NC(=S)S/C1=C/c1ccc(Oc2cnccn2)cc1	-4.0	0.7	103.6	.	101.0	i	0.0123*	0.0384*	0.0293	0.0117*	0.0367*	?
CCCOc1ccc(NC2=CC(=O)CC(C)(C)C2)cc1	-3.8	2.4	105.5	.	99.0	i	0.00621	0.00514	0.0299	0.00772	0.0184	0.0113
O=S(=O)(Nc1ccccc1)c1ccc(-c2csnn2)cc1	.	.	.	-0.0583	.	i	.	.	.	.	.	.
CCOC(=O)c1c(CCl)nc2ccccc2c1C	5.0	9.9	93.8	-0.146	100.5	i	.	.	.	.	.	.
COc1cc2[nH]c(=S)n(C3CCCC3)c(=O)c2cc1OC	-6.1	1.7	106.3	24.5*	104.1	i	?	0.0434*	0.0292	0.0171*	0.0376*	0.0104*
O=C(Nc1nnc(-c2ccccc2)o1)Nc1ccccc1Cl	-6.8	5.0	107.3	19.6*	96.1	.	?	0.0318*	0.0382	?	0.0364*	?
CCOC(=S)N/C(=N\S(=O)(=O)c1ccc(C)cc1)c1ccccc1	-1.9	6.7	105.8	.	102.3	i	?	0.0146*	0.0398	?	0.0278*	0.0114
COC(=O)c1ccccc1NC(=S)NC(=O)COc1ccc(C)cc1	5.3	6.4	95.2	3.16	103.3	i	.	.	.	.	.	.
CCCC(NC(=O)c1c(C)noc1C)C12CC3CC(CC(C3)C1)C2 (centres undefined)	1.8	-2.3	98.4	-0.0177	101.7	i	.	.	.	.	.	.
NS(=O)(=O)c1ccc(CCNC(=O)CSc2nc3ccsc3c(=O)n2CCCCC(=O)O)cc1	5.4	7.7	95.1	0.0404	100.6	i	.	.	.	.	.	.
CC1(C)CC(=O)C2=C(C1)OC1=C(C2)C(=O)CC(C)(C)C1	-5.5	9.4	104.9	0.409	95.1	i	.	.	.	.	.	.
Cc1ccc(C(=O)Nc2ncc(Cc3ccc(F)cc3)s2)o1	-28.9	12.9	126.4	-4.83*	93.2	.	0.00749	0.007	0.0307	?	0.0179	?
O=S(=O)(NCc1csc(-c2cccs2)n1)c1cccc(C(F)(F)F)c1	.	.	.	-5.4*	.	i	?	0.00357	0.0187*	0.0058*	0.0101*	?
N/C(Cc1cccs1)=N\OC(=O)COc1ccccc1Cl	-18.9	13.7	117.6	.	93.1	i	0.00817	0.00537	0.0319	?	0.0183	0.00931
COc1ccc(Cl)cc1N1C(=O)/C(=C\c2sccc2C)N=C1SCC(=O)NC1CC1	0.0	-9.9	100.0	-0.404	106.7	i	.	.	.	.	.	.
N#Cc1c2ccccc2nc2ccccc12	.	.	.	.	.	i	.	.	.	.	.	.
Nc1c(C(=O)c2ccccc2)sc2nsc(SCCN3CCCC3)c12	.	.	.	4.19*	.	.	0.00598*	0.00716	0.0295	0.00741	0.0143*	0.0104
CCOC(=O)c1nc(C)nc(Sc2n[nH]c(-c3cc(C(F)(F)F)cc(C(F)(F)F)c3)n2)c1C	.	.	.	-3.58*	.	i	0.00851	0.00605	0.0345	?	0.0169*	0.0112
COc1cc(OC)c(C(=O)NCCCn2ccnc2)cc1OC	1.7	5.2	98.1	-0.203	100.4	i	.	.	.	.	.	.
COc1ccc(N/C(C)=C/C(=O)c2ccccc2)cc1	-20.9	3.6	118.5	0.129	100.3	i	.	.	.	.	.	.
COc1ccccc1N1CCN(C(=S)NC(=O)/C=C/c2ccccc2)CC1	.	.	.	6.71*	.	i	0.0059	0.0109*	0.0335	0.0136*	?	0.014*
CC(C)c1nnc(NC(=O)c2cccnc2)s1	-17.5	-0.4	114.2	7.83*	100.4	i	0.016	0.00509	0.0265	0.00731	0.0162	0.0108
Cc1ccc(-c2nnc(-c3cccc(Br)c3)o2)cc1	-26.0	-19.1	122.1	0.878	119.9	i	.	.	.	.	.	.
S=c1[nH]cnc2scc(-c3ccc(Cl)cc3)c12	.	.	.	181*	.	i	0.0627*	0.168*	0.0578*	?	0.117*	0.0624*
Cc1ccc(-n2ncc3c(SCC(=O)NNC(=O)c4ccco4)ncnc32)cc1	-1.9	17.2	100.2	37*	87.2	i	?	0.0407*	?	0.0347*	0.0349*	0.0321*
SMILES	STAT1 blocker	STAT3 blocker	STAT1 act	Cl transport mod	STAT3 activator	HSV augment	KCC2 secondary	KCC2 bumet counter	KCC2 secondary2	HEK293 Tl flux	KCC2 retest ouab	HEK293 Tl flux2
CC(=O)Nc1ccc(NC(=O)c2ccccc2C)cc1	0.4	10.5	99.6	.	96.8	i	.	.	.	.	.	.
Cc1ccc2nc(-c3ccccc3)c(CN3CCOCC3)n2c1	-6.4	3.7	102.7	4.34*	100.8	i	0.00974	0.006	0.0353	0.00391	0.0206	0.0117
O/N=C/c1ccc2ccccc2c1	-14.6	10.0	111.5	-0.195	97.3	i	.	.	.	.	.	.
CCCCC(=O)Nc1ncc2c(n1)CC(C)(C)CC2=O	0.8	-12.1	99.2	0.578	111.0	i	.	.	.	.	.	.
COCC(=O)Nc1cc(OC)ccc1OC	6.7	-6.7	93.8	.	106.4	i	0.0103	?	0.0347	?	0.0228	?
O=C(Cc1ccccc1[N+](=O)[O-])NCCCN1CCOCC1	-7.0	-4.3	103.7	1.17	107.8	i	.	.	.	.	.	.
O=C(COc1ccccc1Br)N1CCN(c2ccccc2)CC1	-2.7	10.9	102.5	-1.97	96.9	i	.	.	.	.	.	.
C/C(=N\NC(=S)NCCc1ccccc1)c1ccc(Cl)cc1	-0.4	1.7	100.4	6.24*	96.6	i	0.00608	0.0144*	0.0297	0.014*	0.0231	?
